The values that follow come from ChEMBL document CHEMBL1833837, “Tirucallane-type triterpenoids from Dysoxylum lenticellatum” (J Nat Prod, 2011).

Activity calls are given as the source filed them. No cut-off for these calls is given here.

A short description of series [1]: Solubility of the compound. It is filed as physicochemical.
Series [2] has as its system Aorta. Briefly: Vasodilatory activity in rat thoracic aorta assessed as relaxation of phenylephrine-induced precontraction at 4 to 10 ug/mL. It is filed as functional, tissue-based. The gist of the method: (§1)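 Isolated thoracic aortic rings about 3 mm long, taken after pentobarbital anesthesia (60 mg/kg ip). Rings held in Krebs solution at pH 7.4 and 37 °C, gassed with 95% O2/5% CO2, for isometric tension recording. Equilibrated 1 h at 2 g resting tension, then challenged repeatedly with 80 mM KCl. Precontracted with 10^-6 M phenylephrine. Endothelium confirmed by >80% relaxation to 10^-6 M acetylcholine.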

In the next series the test system is HL-60. Briefly: Cytotoxicity against human HL60 cells by SRB assay. It is filed as functional, cell-based. The gist of the method:
(§2)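 SRB assay on tumor cells. Three independent experiments, five replicate wells for each concentration. IC50 obtained by linear regression where applicable. Mitomycin served as positive control.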
(In general: Sulforhodamine B stains cellular protein and so reports cell mass.)

The next series concerns SMMC-7721. Put plainly: Cytotoxicity against human SMMC7721 cells by SRB assay. It is filed as functional, cell-based. The gist of the method:
as §2

Series [3] relates to Aorta. Briefly: Vasodilatory activity in rat thoracic aorta assessed as relaxation of phenylephrine-induced precontraction at 10 ug/mL. Type of series: functional. The arrangement: scale not given: the % may be the effect or the level left. The gist of the method:
as §1

As to `CCO[C@]1([C@@H]2OC2(C)C)CC([C@@H]2CC[C@]3(C)C4=CC[C@H]5C(C)(C)[C@H](O)CC[C@]5(C)[C@H]4CC[C@@]23C)CO1` (stereo partly drawn) [DYSOLENTICIN F], in series [1], the solubility result is on record as “Insoluble”. The result in the series with Aorta [2] was inactive.
`CC1(C)C(=O)CC[C@]2(C)[C@H]3CC[C@@]4(C)[C@H](C5COC(=O)C5)CC[C@]4(C)C3=CC[C@@H]12` (stereo partly drawn): the outcome with HL-60 and in the series with SMMC-7721 was inactive. Further, in the series with Aorta [3], the Activity is on record as 43.5%.
For `CC1(C)O[C@H]1C(=O)C[C@H](C(=O)O)[C@@H]1CC[C@]2(C)C3=CC[C@H]4C(C)(C)C(=O)CC[C@]4(C)[C@H]3CC[C@@]12C`, the outcome in the series with HL-60, in the series on SMMC-7721 and in the series with Aorta [2] was inactive.
Regarding `CC(C)C(=O)C1(O)CC([C@@H]2CC[C@]3(C)C4=CC[C@H]5C(C)(C)C(=O)CC[C@]5(C)[C@H]4CC[C@@]23C)CO1` (mixture of isomers), the outcome in the series with HL-60, in the series with SMMC-7721 and with Aorta [2] was inactive.
`CC1(C)[C@H](O)CC[C@]2(C)[C@H]3CC[C@@]4(C)[C@H](C5COC(=O)C5)CC[C@]4(C)C3=CC[C@@H]12` (stereo partly drawn): the result with HL-60 and with SMMC-7721 was inactive. The Activity with Aorta [3] turned out to be 37.5%.
As for `CC1(C)C(=O)CC[C@]2(C)[C@H]3CC[C@@]4(C)[C@H](C5=CC(=O)NC5=O)CC[C@]4(C)C3=CC[C@@H]12` [LAXIRACEMOSIN H], the outcome with HL-60 and in the series on SMMC-7721 was inactive. Moreover, in the series with Aorta [3], the Activity was 18.3%.
Take `C[C@@H]([C@@H]1O[C@@H]1[C@@H]1OC1(C)C)[C@@H]1CC[C@]2(C)C3=CC[C@H]4C(C)(C)C(=O)CC[C@]4(C)[C@H]3CC[C@@]12C`: the result in the series with HL-60, with SMMC-7721 and in the series with Aorta [2] was inactive.
Turning to `CC(C)=CCC[C@H](C)[C@@H]1CC[C@]2(C)C3=CC[C@H]4C(C)(C)[C@@H](O)CC[C@]4(C)[C@H]3CC[C@@]12C`, the result in the series on HL-60, with SMMC-7721 and with Aorta [2] was inactive.
Turning to `COC(=O)[C@@H](CC(=O)[C@@H]1OC1(C)C)[C@@H]1CC[C@]2(C)C3=CC[C@H]4C(C)(C)C(=O)CC[C@]4(C)[C@H]3CC[C@@]12C`, the outcome with HL-60 and in the series on SMMC-7721 was inactive.
`C[C@@H](CC(=O)[C@@H]1OC1(C)C)[C@@H]1CC[C@]2(C)C3=CC[C@H]4C(C)(C)C(=O)CC[C@]4(C)[C@H]3CC[C@@]12C`: the solubility entry in series [1] is on record as “Insoluble”. Moreover, the outcome with Aorta [2] was inactive.
On to `CC(C)=CC(=O)[C@@H](O)[C@H](C)[C@@H]1CC[C@]2(C)C3=CC[C@H]4C(C)(C)[C@@H](O)CC[C@]4(C)[C@H]3CC[C@@]12C`, for which the outcome with HL-60, in the series on SMMC-7721 and with Aorta [2] was inactive.
`CC1(C)[C@H](O)CC[C@]2(C)[C@H]3CC[C@@]4(C)[C@H](C5=CC(=O)NC5=O)CC[C@]4(C)C3=CC[C@@H]12` [DYSOLENTICIN J]: the result in the series on HL-60 and with SMMC-7721 was inactive. Also, the Activity with Aorta [3] amounted to 87.4%.
In the case of `CC(=O)[C@@H]1CC[C@]2(C)C3=CC[C@H]4C(C)(C)C(=O)CC[C@]4(C)[C@H]3CC[C@@]12C` [DYSOLENTICIN G], the solubility result in series [1] is “Insoluble”.
Take `CC(C)=C[C@@H]1C=C([C@@H]2CC[C@]3(C)C4=CC[C@H]5C(C)(C)C(=O)CC[C@]5(C)[C@H]4CC[C@@]23C)C(=O)O1`: the outcome in the series on HL-60 and in the series on SMMC-7721 was inactive.
For `CC(C)C(=O)C1(O)CC([C@@H]2CC[C@]3(C)C4=CC[C@H]5C(C)(C)[C@H](O)CC[C@]5(C)[C@H]4CC[C@@]23C)CO1` (mixture of isomers), the outcome in the series on HL-60, with SMMC-7721 and in the series with Aorta [2] was inactive.
In the case of `CC1(C)[C@H](O)CC[C@]2(C)[C@H]3CC[C@@]4(C)[C@H]([C@H]5COC(=O)[C@@](O)(C(C)(C)O)C5)CC[C@]4(C)C3=CC[C@@H]12`, the outcome with HL-60, in the series with SMMC-7721 and with Aorta [2] was inactive.
For the compound `CC1(C)C(=O)CC[C@]2(C)[C@H]3CC[C@@]4(C)[C@H](C5=CC(O)(CO)OC5=O)CC[C@]4(C)C3=CC[C@@H]12` (mixture of isomers) [DYSOLENTICIN C], the solubility entry in series [1] is “Insoluble”.
